Measured values collected from several papers.
Compare with care: the assays were run in different laboratories.
Target: Homeodomain-interacting protein kinase 3 (HIPK3, Homo sapiens, UniProt Q9H422)

SMILES	observed	action	method	tested at	quantity	value
Cc1ccc(NC(=O)c2ccnc(C(F)(F)F)c2)cc1-c1cc(OCCO)nc(N2CCOCC2)c1	binding	–	competition with immobilised ligand	1 µM	remaining binding	98%
C=CC(=O)N1CCC([C@@H]2CCNc3c(C(N)=O)c(-c4ccc(Oc5ccccc5)cc4)nn32)CC1	enzyme activity	inhibitor	–	1 µM	inhibition	4%
C#Cc1cc(-c2cc(Nc3nc(N[C@@H](C)c4ccc(F)cn4)ncc3Cl)n[nH]2)ccc1C=O	enzyme activity	inhibitor	–	0.2 µM	inhibition	39.6%
CC(C)S(=O)(=O)c1ccc2nccc(Nc3ccc4sc(C5CCCC5)nc4c3)c2c1	enzyme activity	inhibitor	–	1 µM	activity vs control	102%
CN1CCN(C(=O)c2ccc(NC(=O)Nc3ccc(N(C)c4ccnc(Nc5ccc(CS(C)(=O)=O)cc5)n4)cc3)cc2)CC1	binding	–	competition with immobilised ligand	1 µM	remaining binding	71%
CO[C@@H]1[C@H](N(C)C(=O)c2ccccc2)C[C@H]2O[C@]1(C)n1c3ccccc3c3c4c(c5c6ccccc6n2c5c31)C(=O)NC4	enzyme activity	inhibitor	–	1 µM	inhibition	30%
C1=C/COCc2cc(ccc2OCCN2CCCC2)Nc2nccc(n2)-c2cccc(c2)COC/1	binding	–	–	0.1 µM	remaining binding	15%
CCCCC(=O)Nc1ccc(-c2ccc3ncn(CCC)c(=O)c3c2)cn1	binding	–	competition with immobilised ligand	0.5 µM	remaining binding	100%
